Results reported in ChEMBL document CHEMBL2146387, “Synthesis and biological evaluation of a new vitamin D2 analogue” (Bioorg Med Chem Lett, 2012).

How the values were obtained:
[1] = Cmax in mouse at 5 ug/kg; format: ADME, organism-based; parameters: dose 5 ug/kg; conditions: in vivo, 0.005 mg/kg
[2] = system: Mus musculus; assay: Toxicity in mouse assessed as mortality at 5 ug/kg, ip qd for 4 days; format: organism-based; conditions: in vivo, 0.005 mg/kg, 96 h
How it was run: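 Mice, groups of 5, given daily intraperitoneal injection at 5 µg/kg body weight for 4 days, isopropanol vehicle group alongside. Blood collected before dosing and at 24, 48, 72 and 96 h for plasma calcium (arsenazo III absorbance). Health condition recorded daily; deaths noted. Experiment repeated two times.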

[3] = system: Mus musculus; assay: Toxicity in mouse assessed as increase in plasma calcium level at 5 ug/kg, ip qd for 4 days measured after 24 to 96 hrs postdose; format: organism-based; conditions: in vivo, 0.005 mg/kg
How it was run: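 Mice (n = 5/group) were dosed ip daily at 5 µg/kg body weight for 4 days, with isopropanol as vehicle. Plasma calcium was read by arsenazo III metallochromic absorbance before injection (0 h, basal) and at 24, 48, 72 and 96 h. Data are means ± SD of five animals, and the experiment was run twice.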

[4] = AUC (0 to 24 hrs) in mouse at 5 ug/kg; format: ADME, organism-based; parameters: dose 5 ug/kg, time < 24 hr; conditions: plasma, 0.005 mg/kg
[5] = system: Mus musculus; assay: Toxicity in mouse assessed as increase in haematocrit at 5 ug/kg, ip qd for 4 days after 72 hrs of last postdose; format: organism-based; conditions: in vivo, 0.005 mg/kg
How it was run: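 Mice (n = 5/group) received a daily intraperitoneal injection at 5 µg/kg body weight for 4 days, with isopropanol as vehicle. Blood was drawn before dosing and at 24, 48, 72 and 96 h, and haematocrit was recorded from these samples.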

[6] = Cytotoxicity against human HN12 assessed as decrease in cell count after 120 hrs; format: functional; conditions: HN12, 120 h
[7] = system: HCT-116; assay: Cytotoxicity against human HCT116 assessed as decrease in cell count after 120 hrs; format: functional, cell-based; conditions: HCT-116, 120 h

| SMILES | Cmax [1] [ng/mL] | Activity [2] | Activity [3] | AUC(0-t) at 24 h [4] [ng·h/mL] | Activity [5] | IC50 [6] [nM] | IC50 [7] [nM] |
| --- | --- | --- | --- | --- | --- | --- | --- |
| C=C1/C(=C\C=C2/CCC[C@]3(C)[C@@H]([C@H](C)CCCC(C)(C)O)CC[C@@H]23)C[C@@H](O)C[C@@H]1O [CALCITRIOL] | > 10 | Toxic | Toxic | > 40 | Toxic |  |  |
| C=C1/C(=C\C=C2/CCC[C@]3(C)[C@@H]([C@H](C)/C=C\[C@H](C)C(O)(CC)CC)CC[C@@H]23)C[C@@H](O)C[C@@H]1O |  | Toxic | Toxic |  | Toxic | 5.05 | 0.76 |
